The source made the active and inactive calls. No cut-off for these calls is given here. Where a SMILES comes first, the peptide text is derived from it. [ ]: non-standard residue; d: D form. The star is where a group is joined. Hexanoyl(6-N3) = [N-]=[N+]=NCCCCCC(=O)*; Azidoacetyl = [N-]=[N+]=NCC(=O)*; X1 = C#CCCCCOCCOCCOCCOCCOCC(=O)*; Nle = CCCC[C@H](N)C(=O)O
Experiments:
[1] = biological target: T1, Gastrin/cholecystokinin type B receptor (Homo sapiens) (UniProt P32239); experiment: (§1) Displacement of Eu-DTPA-PEGO-CCK4 from human cholecystokinin 2 receptor overexpressed in HEK-293 cells co-expressing human MC4R after 1 hr by time resolved fluorescence-based competition binding assay; assay type: cell-based; settings: HEK293
T1 sequence (whole entry): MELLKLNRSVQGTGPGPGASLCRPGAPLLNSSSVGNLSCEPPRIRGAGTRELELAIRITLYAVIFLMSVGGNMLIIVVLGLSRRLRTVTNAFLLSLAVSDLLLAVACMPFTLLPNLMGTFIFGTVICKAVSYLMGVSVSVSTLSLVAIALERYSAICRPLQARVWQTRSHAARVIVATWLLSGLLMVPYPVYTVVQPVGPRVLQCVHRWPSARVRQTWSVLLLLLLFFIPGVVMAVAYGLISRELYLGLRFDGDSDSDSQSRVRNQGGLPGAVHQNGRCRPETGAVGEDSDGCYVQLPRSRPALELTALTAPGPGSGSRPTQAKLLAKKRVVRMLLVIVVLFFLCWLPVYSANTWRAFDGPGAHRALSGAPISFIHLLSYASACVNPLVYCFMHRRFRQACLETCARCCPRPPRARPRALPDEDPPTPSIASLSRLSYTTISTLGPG
Procedure, shortened: (§2)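 HEK-293 cells engineered to co-express hCCK2R and hMC4R, grown in DMEM/10% FBS with zeocin and geneticin, seeded 240,000 per well in six-well plates. Each well received binding buffer (DMEM, HEPES, BSA, 1,10-phenanthroline, leupeptin, bacitracin, pH 7.4) containing 15 nM Eu probe plus competitor at 10^-12 to 10^-5 M. Incubation 1 h at 37 °C, then scraping, three washes, Enhancement Solution 1 h at 37 °C, Eu TRF read.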

[2] = Retention time of the compound by reverse phase HPLC analysis; assay type: physicochemical
[3] = biological target: T2, Gastrin/cholecystokinin type B receptor (Homo sapiens, UniProt P32239); experiment: as §1; assay type: cell-based, HEK293; procedure, shortened: as §2
T2 sequence (P32239 whole entry): T1 sequence (whole entry)

[4] = biological target: T1, Gastrin/cholecystokinin type B receptor (Homo sapiens); experiment: Displacement of Eu-DTPA-PEGO-CCK4 from human cholecystokinin 2 receptor overexpressed in HEK-293 cells co-expressing human MC4R after 1 hr by time resolved fluorescence-based competition binding assay relative to acetylated […]; assay type: cell-based; settings: HEK293
[5] = Retention time of the compound by analytical HPLC method; assay type: physicochemical

## NC(=O)[C@H](CO)NC(=O)CCCCCn1cc(CN(Cc2cn(CCCCCC(=O)N[C@@H](CO)C(N)=O)nn2)Cc2cn(CCCCCC(=O)N[C@@H](CO)C(N)=O)nn2)nn1
[1]
  inhibition: inactive

## C#CCCCCOCCOCCOCCOCCOCC(=O)N[C@@H](Cc1c[nH]c2ccccc12)C(=O)N[C@@H](CCCC)C(=O)N[C@@H](CC(=O)O)C(=O)N[C@@H](Cc1ccccc1)C(N)=O (X1-W[Nle]DF-NH2)
[2]
  Retention_time: 16.9 min

## CCCC[C@H](NC(=O)[C@H](Cc1c[nH]c2ccccc12)NC(=O)CCCCCn1cc(COc2cc(OCc3cn(CCCCCC(=O)N[C@@H](Cc4c[nH]c5ccccc45)C(=O)N[C@@H](CCCC)C(=O)N[C@@H](CC(=O)O)C(=O)N[C@@H](Cc4ccccc4)C(N)=O)nn3)cc(OCc3cn(CCCCCC(=O)N[C@@H](Cc4c[nH]c5ccccc45)C(=O)N[C@@H](CCCC)C(=O)N[C@@H](CC(=O)O)C(=O)N[C@@H](Cc4ccccc4)C(N)=O)nn3)c2)nn1)C(=O)N[C@@H](CC(=O)O)C(=O)N[C@@H](Cc1ccccc1)C(N)=O
[3]
  Ki: 3.7 nM
[4]
  Ratio: 2
[2]
  Retention_time: 16.6 min
[5]
  Retention_time: 22.42 min

## NC(=O)[C@H](CO)NC(=O)CCCCCn1cc(COc2cc(OCc3cn(CCCCCC(=O)N[C@@H](CO)C(N)=O)nn3)cc(OCc3cn(CCCCCC(=O)N[C@@H](CO)C(N)=O)nn3)c2)nn1
[1]
  inhibition: inactive

## CCCC[C@H](NC(=O)[C@H](Cc1c[nH]c2ccccc12)NC(=O)CN=[N+]=[N-])C(=O)N[C@@H](CC(=O)O)C(=O)N[C@@H](Cc1ccccc1)C(N)=O (Azidoacetyl-W[Nle]DF-NH2)
[2]
  Retention_time: 14.6 min

## CCCC[C@H](NC(=O)[C@H](Cc1c[nH]c2ccccc12)NC(=O)Cn1cc(CN(Cc2cn(CC(=O)N[C@@H](Cc3c[nH]c4ccccc34)C(=O)N[C@@H](CCCC)C(=O)N[C@@H](CC(=O)O)C(=O)N[C@@H](Cc3ccccc3)C(N)=O)nn2)Cc2cn(CC(=O)N[C@@H](Cc3c[nH]c4ccccc34)C(=O)N[C@@H](CCCC)C(=O)N[C@@H](CC(=O)O)C(=O)N[C@@H](Cc3ccccc3)C(N)=O)nn2)nn1)C(=O)N[C@@H](CC(=O)O)C(=O)N[C@@H](Cc1ccccc1)C(N)=O
[3]
  Ki: 1.2 nM
[4]
  Ratio: 5
[2]
  Retention_time: 15.1 min
[5]
  Retention_time: 21.18 min

## CCCC[C@H](NC(=O)[C@H](Cc1c[nH]c2ccccc12)NC(=O)COCC(=O)NCCCOCCOCCOCCCNC(=O)CN(CCN(CCN(CC(=O)O)CC(=O)O)CC(=O)O)CC(=O)O)C(=O)N[C@@H](CC(=O)O)C(=O)N[C@@H](Cc1ccccc1)C(N)=O
[2]
  Retention_time: 22.9 min

## CCCC[C@H](NC(=O)[C@H](Cc1c[nH]c2ccccc12)NC(=O)COCCOCCOCCOCCOCCCCc1cn(CCCCCCOc2cc(OCCCCCCn3cc(CCCCOCCOCCOCCOCCOCC(=O)N[C@@H](Cc4c[nH]c5ccccc45)C(=O)N[C@@H](CCCC)C(=O)N[C@@H](CC(=O)O)C(=O)N[C@@H](Cc4ccccc4)C(N)=O)nn3)cc(OCCCCCCn3cc(CCCCOCCOCCOCCOCCOCC(=O)N[C@@H](Cc4c[nH]c5ccccc45)C(=O)N[C@@H](CCCC)C(=O)N[C@@H](CC(=O)O)C(=O)N[C@@H](Cc4ccccc4)C(N)=O)nn3)c2)nn1)C(=O)N[C@@H](CC(=O)O)C(=O)N[C@@H](Cc1ccccc1)C(N)=O
[3]
  Ki: 30 nM
[4]
  Ratio: 0.2
[2]
  Retention_time: 19.8 min
[5]
  Retention_time: 25.12 min

## CCCC[C@H](NC(=O)[C@H](Cc1c[nH]c2ccccc12)NC(=O)CCCCCN=[N+]=[N-])C(=O)N[C@@H](CC(=O)O)C(=O)N[C@@H](Cc1ccccc1)C(N)=O ({Hexanoyl(6-N3)}-W[Nle]DF-NH2)
[2]
  Retention_time: 17.7 min

## CCCC[C@H](NC(=O)[C@H](Cc1c[nH]c2ccccc12)NC(C)=O)C(=O)N[C@@H](CC(=O)O)C(=O)N[C@@H](Cc1ccccc1)C(N)=O (Ac-W[Nle]DF-NH2)
[3]
  Ki: 6.1 nM
[4]
  Ratio: 1
[2]
  Retention_time: 13.3 min
[5]
  Retention_time: 17.47 min

Source: ChEMBL document CHEMBL3400052, “Development of a time-resolved fluorescence probe for evaluation of competitive binding to the cholecystokinin 2 receptor” (Bioorg Med Chem, 2015)
